GRK2 aptamer HTS = human GRK2 inhibition via aptamer displacement. P25098. bead flow cytometry, FAM-aptamer displacement from GRK2. inhibition of aptamer binding, % at 10 µM. 330,000 compounds, 0.59% hits;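 active = inhibition of aptamer binding above 40%, roughly 3 SD of noise, on plates passing a quality check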;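 note: median bead fluorescence of bound FAM aptamer so fluorescent compounds give negative values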
Target sequence (P25098 whole entry, looked up): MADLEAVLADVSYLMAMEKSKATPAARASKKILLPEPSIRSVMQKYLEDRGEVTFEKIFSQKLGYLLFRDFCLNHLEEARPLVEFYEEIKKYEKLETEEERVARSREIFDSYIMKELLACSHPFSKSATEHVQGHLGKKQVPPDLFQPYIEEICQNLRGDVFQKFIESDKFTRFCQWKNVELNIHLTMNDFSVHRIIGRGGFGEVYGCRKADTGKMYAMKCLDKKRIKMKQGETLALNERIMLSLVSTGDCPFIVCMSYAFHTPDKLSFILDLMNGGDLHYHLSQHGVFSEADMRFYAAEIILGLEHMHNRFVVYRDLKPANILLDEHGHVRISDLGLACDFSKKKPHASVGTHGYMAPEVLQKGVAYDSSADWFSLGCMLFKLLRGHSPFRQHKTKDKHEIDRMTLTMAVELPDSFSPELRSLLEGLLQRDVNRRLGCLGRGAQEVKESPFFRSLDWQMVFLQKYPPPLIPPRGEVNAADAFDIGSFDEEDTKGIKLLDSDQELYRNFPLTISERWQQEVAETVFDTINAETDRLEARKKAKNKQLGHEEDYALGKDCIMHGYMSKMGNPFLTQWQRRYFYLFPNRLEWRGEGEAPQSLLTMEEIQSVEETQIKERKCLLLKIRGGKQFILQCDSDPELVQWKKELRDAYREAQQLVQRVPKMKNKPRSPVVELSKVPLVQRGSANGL
SKN-1 block = C. elegans SKN-1 inhibition; C. elegans VP596 Pgst-4::GFP/RFP ratio, acrylamide-induced, 24 h; inhibition, % at 21.8 µM; 360,000 compounds, 0.49% hits; AID 624304;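 active = interference check ratio from 0.5 to 1.5 plus GFP to RFP signal ratio inhibition reaching or exceeding a fixed threshold, cut at about 30% in these data, passing the limit was not always enough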
Myeloid diff MLP = promotes myeloid progenitor differentiation. ER-HoxA9 myeloid progenitors, lysozyme-GFP differentiation, flow cytometry. calls only at 10 µM. 360,000 compounds, 1% hits. AID 624256;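 active = normalized GFP-positive differentiation at or above the plate's own cutoff, the solvent-only control mean plus 3 SD; inconclusive = no clear call, values can overlap the other calls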;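 note: cells exposed to compound for four days before flow analysis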
Rin1-Abl PPI inh = blocks binding of human Rin1 to Abl | TR-FRET Rin1/Abl binding, biochemical | inhibition, % at 7.35 µM | 360,000 compounds, 0.4% hits | P00519+Q13671 | AID 588664; in the data active = inhibition above about 5%, passing the limit was not always enough
T cell HTS = T cell immune modulators affecting CD8 T cell-vesicle binding; 2C CD8+ T cell-vesicle binding, flow cytometry; stronger effect = lower value; response (vesicle binding), % at 7 µM; 330,000 compounds, 0.068% hits; AID 2052;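 active = response, share of CD8 T cells binding vesicles, and their 90th percentile fluorescence all below set limits, cut at about 80% in these data, passing the limit was not always enough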;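 note: values below 100% mean blocked vesicle binding to the CD8+ T cells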
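Assay system: 2C TCR transgenic mouse naive CD8+ T cells, MACS-purified | Read-out: CD8+ gate FL2 mean fluorescence as % of same-row positive control | Signal: High-throughput flow cytometry with anti-B7-1 and anti-CD8 staining | Timing: Binding step 1.5 h, 37 °C, antibody labelling 20 min, ice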
Rce1 inh = yeast Ras-converting enzyme inhibition. yeast membranes, quenched prenylated peptide cleavage fluorescence. calls only. 290,000 compounds, 0.27% hits. AID 2563;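 active = fall in fluorescence gain of 50% or more versus controls, with final raw signal at or below 3038400; inconclusive = same 50% fall but final raw signal above 3038400; inactive = fall in fluorescence gain under 50%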
Rin1-Abl confirm = confirmation of inhibitors of human Rin1-Abl interaction; TR-FRET Rin1-Abl binding, purified proteins; shares compounds with Rin1-Abl PPI inh; inhibition, % at 7.35 µM; 1,300 compounds, 49% hits
GFP quench = GFP fluorescence interference artifact; shares compounds with Rin1-Abl PPI inh; inhibitors/quenchers counterscreen; inhibition, % at 6.75 µM; 1,300 compounds, 8.5% hits; AID 602125;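 note: ABL1-eGFP fusion protein alone without its partner RIN1-SBP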
Myeloid diff = promotes myeloid progenitor differentiation | 2,300 compounds, 2% hits | ER-HoxA9 myeloid progenitors, GFP/Mac1 double-positive flow | calls only | shares compounds with Myeloid diff MLP | AID 651706;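 active = share of green or green-and-red cells above 9 and 9% in run 1 or 4 and 3% in run 2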
GFP autofluor = counter-screen for myeloid differentiation promoters: compound fluorescence. shares compounds with Myeloid diff MLP. ER-HoxA9 myeloid progenitors, no estrogen, GFP autofluorescence flow cytometry; vehicle wells 0%, positive control 100%. fluorescence response, % (test concentration not listed). 2,300 compounds, 7.4% hits;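 active = over 5% cells positive for green fluorescent reporter, or over 2% positive for both it and APC stain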
Each line names hits and unclear results; the compound was inactive in the other large screens (follow-up assays come after a bar, where shown). This is a sample that favours compounds with a hit; in the whole collection about 2.6% have one here. Cut-off read from the data, not from the text of the source, unless noted: active = inhibition above about 6.5%; inactive = the rest.

O=c1cc(-c2ccccc2Cl)oc2c(Br)ccc(O)c12	Myeloid diff MLP active | Myeloid diff inactive | GFP autofluor inactive
O=C1NCCN1c1ccc(CN2CCN(C3CCCCC3)C(CCO)C2)cc1 (centres undefined)	none | Myeloid diff inactive | GFP autofluor inactive
O=C(CCC(=O)N(CC(=O)NC1CCCCC1)c1ccc2c(c1)OCO2)Nc1ccccn1	none | Myeloid diff inactive | GFP autofluor inactive
O=C(NCCCC1CCCC1)C1CCC(=O)N(Cc2cccc(C(F)(F)F)c2)C1 (centres undefined)	Myeloid diff MLP active | Myeloid diff inactive | GFP autofluor inactive
CCc1c(C)[nH]c(C(=O)OCc2ccccc2)c1C	none (no result: GRK2 aptamer HTS, Myeloid diff MLP, T cell HTS)
COC(=O)C1=C(N)Oc2cc(C)n(C)c(=O)c2C1c1ccc(Cl)c(Cl)c1 (centres undefined)	none
CC(=O)c1ccc(N(CC(=O)NC2CCS(=O)(=O)C2)S(=O)(=O)c2ccc(C)cc2)cc1 (centres undefined)	none (no result: Rce1 inh)
COc1ccc(OCC(=O)OCCN2C(=O)c3ccccc3C2=O)cc1	Myeloid diff MLP active, Rin1-Abl PPI inh 10 | Rin1-Abl confirm inactive | GFP quench inactive | Myeloid diff inactive | GFP autofluor inactive
O=C(NCc1ccco1)c1ccc(Cl)nc1	none
CCCN1CCC(N2CCN(c3cccc(C(F)(F)F)c3)CC2)CC1	Myeloid diff MLP active | Myeloid diff inactive | GFP autofluor inactive
O=C(NNC1=Nc2cccc3cccc1c23)c1ccc(Br)cc1	Myeloid diff MLP active | Myeloid diff inactive | GFP autofluor 12.4
CCC1(c2ccccc2)NC(=O)N(CC(=O)Nc2cccc(C#N)c2)C1=O (centres undefined)	Myeloid diff MLP active | Myeloid diff inactive | GFP autofluor inactive
CCc1nnc(NC(=O)c2c(OC)cccc2OC)s1	none
CC(=O)Nc1cc(-c2ccccc2Cl)cn2c(-c3ccc(S(C)(=O)=O)cc3)cnc12	Myeloid diff MLP active (no result: GRK2 aptamer HTS, T cell HTS, Rce1 inh) | Myeloid diff inactive | GFP autofluor inactive
COc1cc(/C=C2\CCCc3c2nc2ccccc2c3C(=O)O)cc(Br)c1O	none (no result: Myeloid diff MLP)
CCOC(=O)N1CCN(c2ncnc3c2oc2nc(C(C)C)c4c(c23)CCC4)CC1	none (no result: Rce1 inh)
O=c1[nH]c2ccccc2n2c(C(F)(F)F)nnc12	Myeloid diff MLP active | Myeloid diff inactive | GFP autofluor 5.7
Cc1ccc(S(=O)(=O)N2C[C@@H]3CCCC[C@@H]3[C@@H](C)[C@H]2c2cn(Cc3ccccc3)c3ncccc23)cc1	none (no result: T cell HTS, Rce1 inh) | Myeloid diff inactive | GFP autofluor inactive
COc1ccc(CN(C)c2ccc(S(=O)(=O)N3CCN(C)CC3)cc2[N+](=O)[O-])cc1OC	none (no result: Rce1 inh) | Myeloid diff inactive | GFP autofluor inactive
CCCCn1c(NC(=O)CC)c(C#N)c2nc3ccccc3nc21	none
O=C(Nc1ccc(N2CCOCC2)cc1)C1(S(=O)(=O)c2ccccc2)CC1	none
COc1ccccc1N1CCN(Cc2ccc(OC)c(OC)c2OC)CC1	none
CC(c1ccccc1C(=O)O)c1cc(F)cc2ccccc12 (centres undefined)	none (no result: GRK2 aptamer HTS, T cell HTS, Rce1 inh)
C[C@@H]1CC=C[C@H]2[C@H]1C(=O)N(Cc1ccccc1)[C@H]2c1ccc(-c2ccc(F)cc2)cc1F	none | Myeloid diff inactive | GFP autofluor inactive
COc1nc(N)c(C#N)c(-c2ccc(N(C)CCC#N)cc2)c1C#N	none
CN(C(=O)c1ccc(NC(=O)Cc2cccc(NC(=O)C3CCN(C(=O)C4CCCC4)CC3)c2)cc1)C1CCCC1	none (no result: Rce1 inh)
COc1ccc(CNC(=O)Cn2c(=O)oc3ccccc32)cc1OC	none (no result: Rce1 inh) | Myeloid diff inactive | GFP autofluor inactive
S=C(c1cn(Cc2ccc(Br)cc2)c2ccccc12)N1CCOCC1	none | Myeloid diff inactive | GFP autofluor inactive
O=C(Cn1c(=O)c2cccn2c2ccccc21)Nc1cc(F)ccc1F	none
CC(C)CC(NC(N)=O)C(=O)Nc1ccc(Oc2ccccc2)cc1 (centres undefined)	none | Myeloid diff inactive | GFP autofluor inactive
O=c1[nH]c(/C=C2\C=Nc3ccccc32)c(O)n1Cc1ccccc1F	none | Myeloid diff inactive | GFP autofluor inactive
C1CCC2(CC1)C1=C(CCCC1)Nc1nnnn12	Myeloid diff MLP active | Myeloid diff inactive | GFP autofluor inactive
CC(=O)Nc1ccc(S(=O)(=O)NC2(C(F)(F)F)N=C(c3ccccc3)NC2=O)cc1 (centres undefined)	none | Myeloid diff inactive | GFP autofluor inactive
CCOc1ccc(C(=O)N2CCC(C(=O)c3ccc4c(c3)OCCO4)CC2)cc1	none (no result: T cell HTS) | Myeloid diff inactive | GFP autofluor inactive
CC(C)CC(=O)NC(NC(=S)Nc1ccccc1)C(Cl)(Cl)Cl (centres undefined)	none | Myeloid diff inactive | GFP autofluor inactive
CCc1nc2ccc(C(=O)NCCc3c[nH]c4ccccc34)cn2c1N(C)Cc1nccn1C	none (no result: GRK2 aptamer HTS, T cell HTS, Rce1 inh)
O=C(Nc1ccccc1[N+](=O)[O-])c1nc[nH]c1C(=O)NCCO	Myeloid diff MLP active | Myeloid diff inactive | GFP autofluor inactive
CN(C)CCCn1c(N)c(C#N)c2nc3ccccc3nc21	Rce1 inh inconclusive | Myeloid diff inactive | GFP autofluor inactive
CCCN(CC(=O)Nc1ccccc1OC)C(=O)CN1C(=O)NC2(CCCCC2)C1=O	Myeloid diff MLP active (no result: Rce1 inh) | Myeloid diff inactive | GFP autofluor inactive
COc1ccc(CNC(=O)C2CCCN(S(=O)(=O)c3c(C)n[nH]c3C)C2)cc1 (centres undefined)	none | Myeloid diff inactive | GFP autofluor inactive
Cc1sc2ncn(CC(=O)NCc3ccccn3)c(=O)c2c1S(=O)(=O)N1CCOCC1	none | Myeloid diff inactive | GFP autofluor inactive
CCn1c(-c2ccc(F)cc2)n[nH]c1=S	none | Myeloid diff inactive | GFP autofluor inactive
CCOc1ccc(-n2ccn(CC(=O)NCCc3ccccc3)c(=O)c2=O)cc1	none (no result: GRK2 aptamer HTS, T cell HTS)
Cc1ccc(CN2CCNC(=O)C2CC(=O)NC2CCCCCC2)cc1 (centres undefined)	none
CC/C(C)=N/Nc1ccc(S(=O)(=O)N2CCCC2)cc1[N+](=O)[O-]	Myeloid diff MLP active | Myeloid diff inactive | GFP autofluor inactive
CCCCc1cc(=O)oc2cc(C)cc(OCC(=O)N3C[C@H]4C[C@@H](C3)c3cccc(=O)n3C4)c12	none (no result: Rce1 inh)
